Screens: PubChem BioAssay, several laboratories
Shown are actives, neighbours in structure and some others; about 4.2% of the full set was active somewhere.
Autophagy mod = alters autophagy in cells; calls only at 10 µM (by protocol); 0.98% of 190,000 active; MEF GFP-LC3 puncta imaging; test concentration mostly 10 µM;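 active means percentage of spot-positive cells more than 3 SD above its plate mean, without a fluorescence outlier flag or 80% toxicity; inconclusive means no clear call, values can overlap the other calls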;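 further: spot-positive cell cutoff set from DMSO-treated cells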
SKKanGAS inh = SKKanGAS growth inhibition; 1.3% of 300,000 active; AID 1662; inhibition, % at 7.5 µM; S. pyogenes SKKanGAS, kanamycin growth, BacTiter-Glo, 6 h;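 active means mean replicate score, as percent of positive control median, at least 50; inconclusive means mean below 50 but one replicate at or above 50; inactive means mean and every replicate below 50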;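 further: strain carries kanamycin resistance gene driven by streptokinase promoter and grows in 40 µg/ml kanamycin; loss of luminescence reflects streptokinase promoter inhibition or plain growth inhibition; 0% = median of DMSO wells and 100% = positive control at its reference dose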
Insulin prom up = MIN6 insulin promoter up-regulation; MIN6 insulin promoter-GFP reporter, high-content imaging; stronger effect = higher value; z-score at 5 µM; 0.3% of 190,000 active;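 active means z-score above 3 at 5 µM with at least 500 cells counted in the well; inconclusive means wells under 500 cells, flagged as cytotoxic or low count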
KCC2 mod = KCC2 (human) Cl- transport modulation; AID 1456; KCC2 cells, thallium flux FluoZin-2 fluorescence; Q9H2X9; 2.2% of 190,000 active; B-score of Tl+ flux slope (higher = more flux/activation; lower = inhibition) at 10 µM;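 active means thallium flux slope and its plate-corrected score both differing from the plate sample mean at a set confidence after two filtering rounds, in either direction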;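 further: slope of fluorescence scaled to starting intensity during 10 to 20 s after thallium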
Target sequence (Q9H2X9 whole entry, looked up): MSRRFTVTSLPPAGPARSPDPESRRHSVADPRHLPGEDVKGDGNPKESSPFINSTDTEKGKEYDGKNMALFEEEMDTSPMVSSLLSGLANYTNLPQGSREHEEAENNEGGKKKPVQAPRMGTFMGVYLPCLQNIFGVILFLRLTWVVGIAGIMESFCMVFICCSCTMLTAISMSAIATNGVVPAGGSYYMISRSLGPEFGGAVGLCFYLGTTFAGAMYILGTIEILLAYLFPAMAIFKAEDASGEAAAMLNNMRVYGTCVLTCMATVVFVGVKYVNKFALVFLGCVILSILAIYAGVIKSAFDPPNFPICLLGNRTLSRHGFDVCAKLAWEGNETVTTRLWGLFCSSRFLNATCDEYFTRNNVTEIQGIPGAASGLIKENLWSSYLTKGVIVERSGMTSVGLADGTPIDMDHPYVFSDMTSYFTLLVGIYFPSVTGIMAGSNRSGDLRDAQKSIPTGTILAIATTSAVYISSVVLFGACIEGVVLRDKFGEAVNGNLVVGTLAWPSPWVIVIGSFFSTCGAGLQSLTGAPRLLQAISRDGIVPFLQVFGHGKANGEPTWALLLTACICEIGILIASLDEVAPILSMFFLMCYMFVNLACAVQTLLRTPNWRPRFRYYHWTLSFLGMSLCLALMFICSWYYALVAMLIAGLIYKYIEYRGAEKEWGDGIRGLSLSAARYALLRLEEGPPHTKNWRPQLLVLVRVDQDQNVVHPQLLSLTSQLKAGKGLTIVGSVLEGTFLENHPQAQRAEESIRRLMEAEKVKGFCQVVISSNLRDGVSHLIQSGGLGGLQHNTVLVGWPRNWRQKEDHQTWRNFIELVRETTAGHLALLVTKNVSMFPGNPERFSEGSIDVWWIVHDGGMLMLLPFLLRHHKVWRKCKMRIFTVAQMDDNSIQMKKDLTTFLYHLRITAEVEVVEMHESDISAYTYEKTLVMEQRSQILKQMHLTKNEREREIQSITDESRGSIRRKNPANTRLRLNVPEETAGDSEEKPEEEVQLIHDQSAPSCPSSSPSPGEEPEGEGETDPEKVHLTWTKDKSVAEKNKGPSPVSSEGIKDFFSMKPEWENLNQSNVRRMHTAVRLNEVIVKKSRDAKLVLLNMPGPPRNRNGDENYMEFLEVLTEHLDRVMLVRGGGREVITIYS
Rad51 HR inh = Rad51 (human) homologous recombination inhibition. hRad51 DNA strand exchange, fluorescence dequenching. inhibition, % at 10 µM. 0.085% of 200,000 active. AID 1385;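 active means inhibition above 40% at the single screening dose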;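 further: 0% = DMSO control wells and 100% = blanks with heterologous ssDNA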
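Test system: preformed human Rad51 ssDNA filaments; also added: Donor/quencher-labelled 47-bp dsDNA substrate; doses: 10 µM final, single point; times: 37 °C 15-min filament assembly, 30-min compound preincubation, 15-min exchange; detection: FRET fluorescence dequenching, excitation 485 nm, emission 520 nm; read-out basis: Fluorescence-based percent inhibition, control- and blank-normalised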
WT yeast gro inh = growth inhibition of WT yeast, mitochondrial fusion screen | mitochondrial fusion phenotypic screen, WT strain | inhibition, % at 10 µM | 2.1% of 190,000 active | AID 1362; in the data active means inhibition above about 58%; tested in S. cerevisiae
KCC2 secondary = confirmation of human KCC2 transport modulators. shares compounds with KCC2 mod. 15% of 3,700 active. HEK293-KCC2, thallium flux, FluoZin2 fluorescence; stronger effect = higher value. AID 1713. normalised thallium flux (F/F0 slope) at 10 µM;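 active means thallium flux slope above the same plate's solvent-only control mean plus 3 SD; inconclusive means the two replicate wells disagree; inactive means no significant difference from solvent-only control wells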
KCC2 bumet counter = thallium flux persisting under bumetanide in KCC2 cells, counter-screen secondary assay; shares compounds with KCC2 mod; 49% of 3,700 active; normalized thallium flux at 10 µM; AID 1714; HEK293-KCC2 + bumetanide/ouabain, thallium flux FluoZin2; stronger effect = higher value;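 active means thallium entry rate above the same plate's blocked-transporter control wells by more than 3 SD; inconclusive means the two repeat wells disagree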;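 further: raw slope of fluorescence over initial fluorescence between 10 and 20 s after thallium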
KCC2 secondary2 = KCC2 (human) modulation, second secondary assay; AID 1715; normalized thallium flux at 10 µM; shares compounds with KCC2 mod; HEK293-KCC2, thallium flux FluoZin2 fluorescence; actives lie on both sides; F/F0 rise rate, 10–20 s post-thallium; 23% of 3,700 active;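 active means thallium flux slope more than 3 SD above or below the plate's solvent-only control mean, mostly below; inconclusive means the two repeat wells disagreed; inactive means no significant shift from solvent-only controls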;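 further: raw slope with 0.1% DMSO as baseline and bumetanide as block control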
HEK293 Tl flux = counter-screen for KCC2 modulators: effect in parental HEK293 cells | shares compounds with KCC2 mod | 46% of 3,700 active | thallium flux rate (normalised fluorescence) at 10 µM | thallium flux FluoZin2, ouabain; baseline-ratio fluorescence slope, 10–20 s after thallium;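 active means thallium flux rate significantly above the same plate's solvent-only control wells, beyond their mean plus 3 SD; inconclusive means the two replicate wells gave conflicting results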
KCC2 ouabain = confirmation of human KCC2 modulators with ouabain. shares compounds with KCC2 mod. HEK293-KCC2, thallium flux FluoZin2 fluorescence; bidirectional: low = inhibitor, high = activator. raw Tl+ flux slope (below DMSO = inhibition, above = activation) at 10 µM. 48% of 3,700 active. AID 1717;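 active means thallium flux slope beyond 3 SD from same-plate DMSO control mean in most replicates, usually higher, sometimes lower; inconclusive means repeat tests gave conflicting results; inactive means no significant difference from controls in most replicates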;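 further: slope of initial-normalized fluorescence between seconds 10 and 20 after thallium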
HEK counter2 = parental HEK flux effect, counter-screen 2; shares compounds with KCC2 mod; HEK293 parental, thallium flux FluoZin-2 fluorescence slope; thallium flux slope at 10 µM; 33% of 3,700 active; AID 1718;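 active means thallium flux slope above the same plate's solvent-control mean plus 3 SD in both duplicate wells; inconclusive means duplicate wells that disagreed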;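 further: run without ouabain in cells lacking the KCC2 cotransporter; slope of fluorescence scaled to its starting value between 10 and 20 s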
* marks the source's active call; other numbers are inactive results; i = inactive; ? = inconclusive; / = no result shown; + = active, no number.

SMILES	Autophagy mod	SKKanGAS inh	Insulin prom up	KCC2 mod	Rad51 HR inh	WT yeast gro inh	KCC2 secondary	KCC2 bumet counter	KCC2 secondary2	HEK293 Tl flux	KCC2 ouabain	HEK counter2
Cc1ccc(OCC(=O)NCC(=O)n2nc(C)cc2C)cc1	i	2	/	-1.7	/	4	0.0058	0.0047	0.028*	0.0079	0.018	0.011
Clc1ccc2nc(C3CCN(Cc4nnnn4C4CCCCC4)CC3)[nH]c2c1	i	0	/	-4.4*	-11	-15	0.007	0.0061	0.028	0.0065	?	0.01
O=C1N=C(N2CCOCC2)S/C1=C/c1cc2c(cc1[N+](=O)[O-])OCO2	/	4	0.42	-0.12	27	/	/	/	/	/	/	/
COc1ccc(Oc2ccc(-c3ccn[nH]3)cc2)cc1	/	10	0.68	0.14	8	/	/	/	/	/	/	/
CC(C)(C)OC(=O)N1CCC[C@H]1C(=O)Nc1ccc(C#N)cc1	/	-2	/	/	/	/	/	/	/	/	/	/
O=C(NC1CCCCC1)c1ccc(CN2CCOCC2)cc1	i	/	0.2	-2.8*	5	8	0.0098	0.0066	0.034	0.0078	0.022	0.011
Cc1ccccc1NC(=S)N/N=C/C(C)c1ccccc1 (centres undefined)	i	-2	-0.23	14*	22	5	0.0051	0.027*	0.032	0.015*	?	0.018*
COCC(=O)Nc1cc(OC)ccc1OC	i	-2	1.2	/	-4	10	0.01	?	0.035	?	0.023	?
Nc1ccc(C(=O)C(=O)c2ccccc2)cc1	/	-3	/	/	/	/	/	/	/	/	/	/
Cc1ccc(-c2oc3ccccc3c(=O)c2O)cc1	+	42	-1.4	106*	2	-5	0.0099*	0.1*	0.081*	0.095*	0.097*	0.08*
COc1ccc(N2Cc3cccc(C(=O)NC(C)CCc4ccco4)c3C2=O)cc1 (centres undefined)	i	0	0.09	-2.2	4	16	/	/	/	/	/	/
Cc1ccccc1-c1nc(CS(=O)CC(=O)NCc2ccccc2)c(C)o1 (centres undefined)	i	-10	0.6	/	2	-4	0.006	?	0.024*	0.0067	?	0.011
Cc1ccccc1NC(=O)C1CCN(S(=O)(=O)c2cccc3nonc23)CC1	/	18	/	/	/	/	/	/	/	/	/	/
CCCCOC(=O)n1c(=O)oc2ccccc21	i	1	0.11	-4.3*	4	12	0.012*	0.0058	0.036	0.0071	0.021	0.011
C/C(=N\NC(=S)Nc1ccc(C)c(C)c1)c1ccc(N2CCOCC2)cc1	i	24	0.01	5*	9	-3	0.011	0.033*	0.032	0.015*	0.023	0.011
O=C(NCCCCc1ccccc1)C1CC(c2ccccc2[N+](=O)[O-])=NO1 (centres undefined)	i	-1	-0.03	-6.4*	0	-14	0.006	0.0046	0.021*	0.0074	0.013*	0.0092
Cc1cccc(NC(=S)N=Nc2c(O)n(CN3CCOCC3)c3ccccc23)c1C	i	/	-0.1	5.3*	3	69*	0.024*	0.021*	0.035	0.012*	0.026*	0.012*
O=C(NC(=S)N1CCN(C/C=C/c2ccccc2)CC1)c1ccc(Cl)nc1	/	3	0.08	68*	9	/	0.0077	0.08*	0.063*	0.056*	0.067*	0.054*
O=C1CC(NCc2ccccc2)C(=O)N1c1ccc(F)cc1 (centres undefined)	i	/	-1.7	0.0065	6	-7	/	/	/	/	/	/
Cc1ccc2nc(N/C(=N/S(=O)(=O)c3cccs3)c3ccccc3Cl)sc2c1	i	12	-0.31	6.4*	6	1	0.0073	0.023*	0.032	0.022*	?	0.017*
c1ccc(Cn2nnc3c(NCC4CCCO4)nc(C4CC4)nc32)cc1 (centres undefined)	i	2	-0.08	-3.4	-13	12	/	/	/	/	/	/
COc1ccc2nc(SCC(=O)N3CC(=O)Nc4ccccc43)c(C#N)cc2c1	i	10	-0.21	0.014	4	15	/	/	/	/	/	/
O=C(Nc1ccc([N+](=O)[O-])cc1Br)c1cc2ccccc2nc1Cl	/	6	-0.14	/	4	/	/	/	/	/	/	/
O=c1c2c(c(-c3ccccc3)nn1Cc1ccccc1)CCCC2	/	7	/	/	/	/	/	/	/	/	/	/
N=C1C(c2nc3ccccc3c(=O)[nH]2)=C(O)CN1c1ccccc1	i	/	0.39	-0.0057	-3	-8	/	/	/	/	/	/
SMILES	Autophagy mod	SKKanGAS inh	Insulin prom up	KCC2 mod	Rad51 HR inh	WT yeast gro inh	KCC2 secondary	KCC2 bumet counter	KCC2 secondary2	HEK293 Tl flux	KCC2 ouabain	HEK counter2
CN1/C(=C\C(=O)COc2ccc3c(c2)OCO3)C(C)(C)c2ccccc21	i	14	-9.9	-4*	/	53	0.0083	0.0046	0.025*	0.0064	?	0.01
COc1c(Cl)cccc1-c1cn2ccc(C)cc2n1	/	19	0.06	-0.33	17	/	/	/	/	/	/	/
C=C(C)CNC(=S)Nc1cccc(S(=O)(=O)NC2=NCCC2)c1	i	-2	-0.13	0.88	3	-12	/	/	/	/	/	/
Cc1ccccc1Nc1nnc(SCc2cc(=O)n3ccsc3n2)s1	i	1	2.6	-4.9*	/	-2	0.0072	0.0064	0.028	0.007	?	0.0099
O=c1cc(-c2cccs2)oc2ccc(Cl)cc12	i	0	0.31	-1.2	1	-4	/	/	/	/	/	/
CC(=O)c1c(C)[nH]c(-c2ccccc2)nc1=S	/	3	/	14*	-13	/	0.017*	0.022*	0.031	0.013*	0.025	?
Cc1ccc(NC(=O)COC(=O)/C(=C/c2cccs2)c2cccs2)cc1S(=O)(=O)N(C)C	i	13	-0.35	-1.5	/	9	/	/	/	/	/	/
c1ccc(-c2nc(Sc3ncnc4c3cnn4-c3ccccc3)n[nH]2)cc1	i	2	0.66	-6.7*	/	23	0.007	0.0049	0.023*	0.0069	?	0.011
CC(C(=O)Nc1cc([N+](=O)[O-])ccc1Cl)N1CCN(c2ccc(O)cc2)CC1 (centres undefined)	i	9	-1.4	-1.2	12	3	/	/	/	/	/	/
CCCc1nc2ccccc2c(=O)n1N	i	-2	/	12*	-6	-5	0.011	0.007	0.033	0.0084	0.019	0.012
